# Assay results published in ChEMBL document CHEMBL3120083, “Discovery of N-[4-[6-tert-butyl-5-methoxy-8-(6-methoxy-2-oxo-1H-pyridin-3-yl)-3-quinolyl]phenyl]methanesulfonamide (RG7109), a potent inhibitor of the hepatitis C virus NS5B polymerase” (J Med Chem, 2014).
# pEC50: −log10 of the molar value.
# Columns and labels:
# Hepatitis C virus [1] = assay: Antiviral activity against Hepatitis C virus genotype 1a clinical isolate RO-18 expressing NS5B assessed as inhibition of viral replication after 4 days by luciferase reporter gene assay; type: functional, organism-based, Hepacivirus hominis; conditions: genotype 1a clinical isolate RO-18, 96 h
# [2] = Thermodynamic solubility of the compound; type: physicochemical; conditions: read-out: Therm_solubility
# Hepatitis C virus [3] = assay: Antiviral activity against Hepatitis C virus genotype 1b clinical isolate RO-4 expressing NS5B assessed as inhibition of viral replication after 4 days by luciferase reporter gene assay; type: functional, organism-based, Hepacivirus hominis; conditions: genotype 1b clinical isolate RO-4, 96 h
# Hepatitis C virus [4] = assay: Antiviral activity against Hepatitis C virus genotype 1b clinical isolate RO-10 expressing NS5B assessed as inhibition of viral replication after 4 days by luciferase reporter gene assay; type: functional, organism-based, Hepacivirus hominis; conditions: genotype 1b clinical isolate RO-10, 96 h
# [5] = Drug uptake in Beagle dog at 30 mg/kg, po of amorphus MBP compound measured at 8 hrs; type: ADME, organism-based, Canis lupus familiaris; design: dose 30 mg/kg, route oral; conditions: in vivo, read-out: Drug uptake
# How it was run: (§1)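 Single oral dose by gavage in 2% Klucel LF in water (the amorphous MBP was made by solvent-controlled co-precipitation with Eudragit L100-55 from DMA into chilled pH 3.0 dilute HCl), n = 3. EDTA blood typically sampled at 0.25, 0.5, 1, 2, 4, 6, 8 and 24 h. Plasma levels by LC/MS/MS after acetonitrile protein precipitation.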
# Hepatitis C virus [6] = assay: Antiviral activity against Hepatitis C virus genotype 1b clinical isolate RO-3 expressing NS5B assessed as inhibition of viral replication after 4 days by luciferase reporter gene assay; type: functional, organism-based, Hepacivirus hominis; conditions: genotype 1b clinical isolate RO-3, 96 h
# Hepatitis C virus [7] = assay: Antiviral activity against Hepatitis C virus genotype 1b Con1 infected in human 2209-23 cells after 72 hrs by luciferase reporter gene assay in presence of 40% human serum; type: functional, organism-based, Hepacivirus hominis; conditions: isolate Con1, 2209-23, 72 h
# [8] = Oral bioavailability in Wistar/Han rat at 30 mg/kg of amorphus MBP compound; type: ADME, organism-based; conditions: in vivo; how it was run: as §1
# [9] = Drug uptake in Wistar/Han rat at 30 mg/kg, po of amorphus MBP compound measured at 8 hrs; type: ADME, organism-based; design: dose 30 mg/kg, route oral; conditions: in vivo, read-out: Drug uptake; how it was run: as §1
# [10] = Half life in Wistar/Han rat at 2.6 mg/kg, iv; type: ADME, organism-based; design: dose 2.6 mg/kg, route intravenous; conditions: in vivo
# How it was run: (§2)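 Single IV bolus by tail vein or jugular cannula in 2% dimethyl acetamide/20% PEG400/23.4% HPBCD, n = 3. EDTA blood taken at typically 0.08, 0.25, 0.5, 1, 2, 4, 6, 8 and 24 h. Plasma assayed by LC/MS/MS after acetonitrile protein precipitation; clearance, Vdss and t1/2 derived from the plasma data.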
# Hepatitis C virus [11] = assay: Antiviral activity against Hepatitis C virus genotype 1a clinical isolate RO-38 expressing NS5B assessed as inhibition of viral replication after 4 days by luciferase reporter gene assay; type: functional, organism-based, Hepacivirus hominis; conditions: genotype 1a clinical isolate RO-38, 96 h
# [12] = Half life in Beagle dog at 0.86 mg/kg, iv; type: ADME, organism-based, Canis lupus familiaris; design: dose 0.86 mg/kg, route intravenous; conditions: in vivo; how it was run: as §2
# Hepatitis C virus [13] = assay: Antiviral activity against Hepatitis C virus genotype 1a H77 expressing NS5B assessed as inhibition of viral replication after 4 days by luciferase reporter gene assay; type: functional, organism-based, Hepacivirus hominis; conditions: genotype 1a H77, 96 h
# Hepatitis C virus [14] = assay: Antiviral activity against Hepatitis C virus genotype 1b clinical isolate RO-7 expressing NS5B assessed as inhibition of viral replication after 4 days by luciferase reporter gene assay; type: functional, organism-based, Hepacivirus hominis; conditions: genotype 1b clinical isolate RO-7, 96 h
# [15] = AUC (0 to infinity) in Beagle dog at 30 mg/kg, po of amorphus MBP compound; type: ADME, organism-based, Canis lupus familiaris; design: time infinity, dose 30 mg/kg, route oral; conditions: plasma; how it was run: as §1
# Hepatitis C virus [16] = assay: Antiviral activity against Hepatitis C virus genotype 1a clinical isolate RO-28 expressing NS5B assessed as inhibition of viral replication after 4 days by luciferase reporter gene assay; type: functional, organism-based, Hepacivirus hominis; conditions: genotype 1a clinical isolate RO-28, 96 h
# Hepatitis C virus [17] = assay: Antiviral activity against Hepatitis C virus genotype 1a clinical isolate RO-33 expressing NS5B assessed as inhibition of viral replication after 4 days by luciferase reporter gene assay; type: functional, organism-based, Hepacivirus hominis; conditions: genotype 1a clinical isolate RO-33, 96 h
# Hepatitis C virus [18] = assay: Antiviral activity against Hepatitis C virus genotype 1b Con1 expressing NS5B assessed as inhibition of viral replication after 4 days by luciferase reporter gene assay; type: functional, organism-based, Hepacivirus hominis; conditions: isolate Con1, 96 h
# [19] = Cmax in Wistar/Han rat at 30 mg/kg, po of amorphus MBP compound; type: ADME, organism-based; design: dose 30 mg/kg, route oral; conditions: in vivo; how it was run: as §1
# [20] = Volume of distribution at steady state in Beagle dog at 0.86 mg/kg, iv; type: ADME, organism-based, Canis lupus familiaris; design: dose 0.86 mg/kg, route intravenous; conditions: in vivo, read-out: Vdss; how it was run: as §2
# [21] = Clearance in Beagle dog at 0.86 mg/kg, iv; type: ADME, organism-based, Canis lupus familiaris; design: dose 0.86 mg/kg, route intravenous; conditions: in vivo; how it was run: as §2
# Hepatitis C virus [22] = assay: Antiviral activity against Hepatitis C virus genotype 1b clinical isolate RO-1 expressing NS5B assessed as inhibition of viral replication after 4 days by luciferase reporter gene assay; type: functional, organism-based, Hepacivirus hominis; conditions: genotype 1b clinical isolate RO-1, 96 h
# Hepatitis C virus [23] = assay: Antiviral activity against Hepatitis C virus genotype 1a clinical isolate RO-41 expressing NS5B assessed as inhibition of viral replication after 4 days by luciferase reporter gene assay; type: functional, organism-based, Hepacivirus hominis; conditions: genotype 1a clinical isolate RO-41, 96 h
# [24] = AUC (0 to infinity) in Wistar/Han rat at 30 mg/kg, po of amorphus MBP compound; type: ADME, organism-based; design: time infinity, dose 30 mg/kg, route oral; conditions: plasma; how it was run: as §1
# Hepatitis C virus [25] = assay: Antiviral activity against Hepatitis C virus genotype 1b clinical isolate RO-9 expressing NS5B assessed as inhibition of viral replication after 4 days by luciferase reporter gene assay; type: functional, organism-based, Hepacivirus hominis; conditions: genotype 1b clinical isolate RO-9, 96 h
# Hepatitis C virus [26] = assay: Antiviral activity against Hepatitis C virus genotype 1b clinical isolate RO-8 expressing NS5B assessed as inhibition of viral replication after 4 days by luciferase reporter gene assay; type: functional, organism-based, Hepacivirus hominis; conditions: genotype 1b clinical isolate RO-8, 96 h
# [27] = Clearance in Wistar/Han rat at 2.6 mg/kg, iv; type: ADME, organism-based; design: dose 2.6 mg/kg, route intravenous; conditions: in vivo; how it was run: as §2
# [28] = Cmax in Beagle dog at 30 mg/kg, po of amorphus MBP compound; type: ADME, organism-based, Canis lupus familiaris; design: dose 30 mg/kg, route oral; conditions: in vivo; how it was run: as §1
# Hepatitis C virus [29] = assay: Antiviral activity against Hepatitis C virus genotype 1a H77 infected in human 2209-23 cells after 72 hrs by luciferase reporter gene assay in presence of 40% human serum; type: functional, organism-based, Hepacivirus hominis; conditions: genotype 1a H77, 2209-23, 72 h
# Hepatitis C virus [30] = assay: Antiviral activity against Hepatitis C virus genotype 1a clinical isolate RO-34 expressing NS5B assessed as inhibition of viral replication after 4 days by luciferase reporter gene assay; type: functional, organism-based, Hepacivirus hominis; conditions: genotype 1a clinical isolate RO-34, 96 h
# [31] = Oral bioavailability in Beagle dog at 30 mg/kg of amorphus MBP compound; type: ADME, organism-based, Canis lupus familiaris; conditions: in vivo; how it was run: as §1
# Hepatitis C virus [32] = assay: Antiviral activity against Hepatitis C virus genotype 1b Con1 infected in human 2209-23 cells after 72 hrs by luciferase reporter gene assay; type: functional, organism-based, Hepacivirus hominis; conditions: isolate Con1, 2209-23, 72 h
# How it was run: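 Stable GT-1b Con1 subgenomic replicon cell line expressing a renilla luciferase reporter, used as the readout of inhibition. EC50 from luciferase signal, n 2.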
# [33] = Volume of distribution at steady state in Wistar/Han rat at 2.6 mg/kg, iv; type: ADME, organism-based; design: dose 2.6 mg/kg, route intravenous; conditions: in vivo, read-out: Vdss; how it was run: as §2
# Hepatitis C virus [34] = assay: Antiviral activity against Hepatitis C virus genotype 1b clinical isolate RO-2 expressing NS5B assessed as inhibition of viral replication after 4 days by luciferase reporter gene assay; type: functional, organism-based, Hepacivirus hominis; conditions: genotype 1b clinical isolate RO-2, 96 h
# Hepatitis C virus [35] = assay: Antiviral activity against Hepatitis C virus genotype 1a clinical isolate RO-35 expressing NS5B assessed as inhibition of viral replication after 4 days by luciferase reporter gene assay; type: functional, organism-based, Hepacivirus hominis; conditions: genotype 1a clinical isolate RO-35, 96 h
structure (smiles),measurement,setting,value
COc1ccc(-c2cc(C(C)(C)C)c(OC)c3cc(-c4ccc(NS(C)(=O)=O)cc4)cnc23)c(=O)[nH]1,pEC50,Hepatitis C virus [1],9.40
same,solubility thermodynamic,[2],< 1 µg/mL
same,pEC50,Hepatitis C virus [3],9.96
same,pEC50,Hepatitis C virus [4],9.47
same,concentration at 8 h,[5],990 ng/mL
same,pEC50,Hepatitis C virus [6],9.37
same,pEC50,Hepatitis C virus [7],8.42
same,EC90,Hepatitis C virus [7],19 nM
same,bioavailability,[8],26%
same,concentration at 8 h,[9],620 ng/mL
same,half-life,[10],258 min
same,pEC50,Hepatitis C virus [11],8.37
same,half-life,[12],258 min
same,pEC50,Hepatitis C virus [13],9.52
same,pEC50,Hepatitis C virus [14],9.66
same,AUC(0-inf),[15],23700 ng·h/mL
same,pEC50,Hepatitis C virus [16],9.05
same,pEC50,Hepatitis C virus [17],9.22
same,pEC50,Hepatitis C virus [18],9.49
same,Cmax,[19],2100 ng/mL
same,Vd,[20],2.8 L/kg
same,clearance,[21],7.5 mL/min/kg
same,pEC50,Hepatitis C virus [22],9.96
same,pEC50,Hepatitis C virus [23],9.22
same,AUC(0-inf),[24],13800 ng·h/mL
same,pEC50,Hepatitis C virus [25],9.47
same,pEC50,Hepatitis C virus [26],9.48
same,clearance,[27],11.4 mL/min/kg
same,Cmax,[28],1500 ng/mL
same,pEC50,Hepatitis C virus [29],8.00
same,EC90,Hepatitis C virus [29],63 nM
same,pEC50,Hepatitis C virus [30],9.30
same,bioavailability,[31],31%
same,pEC50,Hepatitis C virus [32],9.00
same,Vd,[33],2.2 L/kg
same,pEC50,Hepatitis C virus [34],9.72
same,pEC50,Hepatitis C virus [35],9.52
